# From ChEMBL document CHEMBL3414437, “Synthesis of CDDO-amino acid-nitric oxide donor trihybrids as potential antitumor agents against both drug-sensitive and drug-resistant colon cancer” (J Med Chem, 2015)
# Active and inactive are the calls of the source. The calls are words filed in the database; no cut-off is given here.
# Columns and labels:
# Mus musculus [1] = experiment: Toxicity in nude BALB/c mouse xenografted with FU-resistant human HCT8 cells assessed as abnormal weight changes in lung at 59.4 umol/kg administered as via oral gavage daily for 21 days; format: organism-based, HCT-8; conditions: in vivo, 504 h
# Procedure, shortened: (§1)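 Male BALB/c nude mice, 6-8 weeks old, inoculated s.c. in right flank with HCT-8/5-FU cells (2 × 10^6/mouse). Once tumors reached 180-200 mm3 (9-11 days post-implantation), mice were randomized and dosed by gavage daily for 21 consecutive days in cremophor-EL/DMSO/PBS (1:1:8) (vehicle alone 0.2 mL). Body weights recorded on day 1 and day 21. Organ size, color and weights were inspected for liver, kidney, lung and heart. n = 8 per group; mean ± SD.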
# Mus musculus [2] = experiment: Toxicity in nude BALB/c mouse xenografted with FU-resistant human HCT8 cells assessed as abnormal color changes in kidney at 59.4 umol/kg administered as via oral gavage daily for 21 days; format: organism-based, HCT-8; conditions: in vivo, 504 h
# Procedure, shortened: (§2)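 Male BALB/c nude mice aged 6-8 weeks, implanted s.c. in the right flank with HCT-8/5-FU cells (2 × 10^6). Once tumors reached 180-200 mm3 (days 9-11), randomized to daily gavage for 21 days in cremophor-EL/DMSO/PBS (1:1:8), 0.2 mL. At the end, liver, kidney, lung and heart checked for size, colour and weight. n = 8 per group.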
# HCT-8 [3] = experiment: Inhibition of BCRP protein expression in FU-resistant human HCT8 cells at 1 uM incubated for 24 hrs by Western blotting method; format: functional, cell-based
# Procedure, shortened: (§3)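 Cells (1 x 10^6) grown 24 h in 6 cm dishes, then exposed in duplicate for 24 h to 0.25, 0.5 or 1 µM compound, with or without PTIO. Lysates (20 µg/lane) were run on 7.5% SDS-PAGE, blotted to PVDF and blocked in 5% milk. HRP secondaries with ECL detection; bands quantified by densitometry against β-actin or GAPDH. Three separate experiments, mean ± SD.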
# Mus musculus [4] = experiment: Toxicity in nude BALB/c mouse xenografted with FU-resistant human HCT8 cells assessed as abnormal weight changes in liver at 59.4 umol/kg administered as via oral gavage daily for 21 days; format: organism-based, HCT-8; conditions: in vivo, 504 h; procedure, shortened: as §1
# Mus musculus [5] = experiment: Toxicity in nude BALB/c mouse xenografted with FU-resistant human HCT8 cells assessed as abnormal color changes in heart at 59.4 umol/kg administered as via oral gavage daily for 21 days; format: organism-based, HCT-8; conditions: in vivo, 504 h; procedure, shortened: as §2
# Mus musculus [6] = experiment: Toxicity in nude BALB/c mouse xenografted with FU-resistant human HCT8 cells assessed as abnormal size changes in lung at 59.4 umol/kg administered as via oral gavage daily for 21 days; format: organism-based, HCT-8; conditions: in vivo, 504 h; procedure, shortened: as §2
# [7] = molecular target: Multidrug resistance-associated protein 1 (Homo sapiens, UniProt P33527); experiment: Induction of nitrosylation of MRP1 protein in FU-resistant human HCT8 cells at 1 uM incubated for 24 hrs by Western blotting method; format: cell-based; conditions: hct-8, 24 h
# Chain of Multidrug resistance-associated protein 1 (P33527 whole entry): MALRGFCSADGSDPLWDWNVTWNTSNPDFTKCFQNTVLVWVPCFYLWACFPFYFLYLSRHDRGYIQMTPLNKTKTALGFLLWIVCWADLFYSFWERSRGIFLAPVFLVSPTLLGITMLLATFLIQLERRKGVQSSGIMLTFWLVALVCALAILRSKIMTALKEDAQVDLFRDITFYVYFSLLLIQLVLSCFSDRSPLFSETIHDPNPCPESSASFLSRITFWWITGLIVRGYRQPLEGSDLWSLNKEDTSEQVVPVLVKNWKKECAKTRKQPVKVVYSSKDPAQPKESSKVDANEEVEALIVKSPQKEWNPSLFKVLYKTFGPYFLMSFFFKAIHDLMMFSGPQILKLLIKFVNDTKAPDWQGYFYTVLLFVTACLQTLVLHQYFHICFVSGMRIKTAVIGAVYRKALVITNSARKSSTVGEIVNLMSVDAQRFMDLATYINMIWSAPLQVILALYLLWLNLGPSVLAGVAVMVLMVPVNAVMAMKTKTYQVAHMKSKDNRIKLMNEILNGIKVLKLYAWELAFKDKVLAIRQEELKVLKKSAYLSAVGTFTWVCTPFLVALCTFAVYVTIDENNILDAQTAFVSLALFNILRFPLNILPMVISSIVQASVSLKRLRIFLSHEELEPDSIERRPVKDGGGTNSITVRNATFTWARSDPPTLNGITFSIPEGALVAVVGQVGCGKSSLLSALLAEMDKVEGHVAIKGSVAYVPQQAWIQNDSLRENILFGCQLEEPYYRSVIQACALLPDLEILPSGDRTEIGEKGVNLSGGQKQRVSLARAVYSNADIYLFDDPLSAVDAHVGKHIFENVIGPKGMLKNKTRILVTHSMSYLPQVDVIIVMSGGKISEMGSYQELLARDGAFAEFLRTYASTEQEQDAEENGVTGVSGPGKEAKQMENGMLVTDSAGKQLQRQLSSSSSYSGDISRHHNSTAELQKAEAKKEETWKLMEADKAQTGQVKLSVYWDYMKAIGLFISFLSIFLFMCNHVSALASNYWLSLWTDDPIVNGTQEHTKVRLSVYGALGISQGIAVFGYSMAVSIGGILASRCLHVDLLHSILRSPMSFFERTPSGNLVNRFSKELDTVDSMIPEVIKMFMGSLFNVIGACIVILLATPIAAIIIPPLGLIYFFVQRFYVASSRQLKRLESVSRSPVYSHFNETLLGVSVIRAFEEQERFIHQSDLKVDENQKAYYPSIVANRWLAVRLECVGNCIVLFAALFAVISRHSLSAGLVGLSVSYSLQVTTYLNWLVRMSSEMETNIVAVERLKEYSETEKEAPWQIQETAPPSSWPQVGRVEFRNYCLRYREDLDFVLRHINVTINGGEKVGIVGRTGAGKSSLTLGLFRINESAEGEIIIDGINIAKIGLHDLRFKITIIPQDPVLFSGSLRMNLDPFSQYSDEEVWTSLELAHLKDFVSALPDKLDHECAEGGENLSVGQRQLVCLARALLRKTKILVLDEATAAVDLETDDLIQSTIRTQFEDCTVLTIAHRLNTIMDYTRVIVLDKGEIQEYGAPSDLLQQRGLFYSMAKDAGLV
# Procedure, shortened: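 HCT-8/5-FU cells (1 × 10^6) treated in duplicate for 24 h with 0.25, 0.5 or 1 µM test compound or 1 µM reference, with or without PTIO. Lysates immunoprecipitated overnight at 4 °C with anti-nitrotyrosine antibody on protein G beads. Eluates blotted with specific anti-Pgp, anti-MRP1 or anti-BCRP antibodies and quantified by densitometry. Mean ± SD of three experiments.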
# [8] = molecular target: Signal transducer and activator of transcription 3 (Homo sapiens) (UniProt P40763); experiment: Inhibition of STAT3 protein phosphorylation in human HCT8 cells at 1 uM incubated for 24 hrs by Western blotting method; format: cell-based; conditions: HCT-8; procedure, shortened: as §3
# Chain of Signal transducer and activator of transcription 3 (Homo sapiens) (P40763 whole entry): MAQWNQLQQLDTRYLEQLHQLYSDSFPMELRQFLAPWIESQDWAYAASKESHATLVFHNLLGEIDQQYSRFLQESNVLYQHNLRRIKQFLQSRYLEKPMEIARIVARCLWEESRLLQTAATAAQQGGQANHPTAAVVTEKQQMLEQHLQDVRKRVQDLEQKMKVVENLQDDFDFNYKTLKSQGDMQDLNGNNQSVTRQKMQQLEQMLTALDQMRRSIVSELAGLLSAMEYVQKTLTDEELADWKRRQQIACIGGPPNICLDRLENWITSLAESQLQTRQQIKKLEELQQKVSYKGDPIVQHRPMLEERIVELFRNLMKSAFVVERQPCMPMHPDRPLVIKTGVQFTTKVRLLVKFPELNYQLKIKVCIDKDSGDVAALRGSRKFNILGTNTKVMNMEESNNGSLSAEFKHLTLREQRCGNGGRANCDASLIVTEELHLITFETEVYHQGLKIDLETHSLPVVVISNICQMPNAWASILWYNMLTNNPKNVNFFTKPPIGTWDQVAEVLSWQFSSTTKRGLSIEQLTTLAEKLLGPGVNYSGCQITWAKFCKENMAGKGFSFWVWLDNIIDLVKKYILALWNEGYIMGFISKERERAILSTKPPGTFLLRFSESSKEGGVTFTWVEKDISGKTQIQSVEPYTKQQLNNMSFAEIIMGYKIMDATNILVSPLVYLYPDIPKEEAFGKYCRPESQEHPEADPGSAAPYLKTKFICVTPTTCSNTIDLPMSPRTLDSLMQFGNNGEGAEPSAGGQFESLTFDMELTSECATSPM
# HCT-8 [9] = experiment: Inhibition of MRP1 protein expression in FU-resistant human HCT8 cells at 1 uM incubated for 24 hrs by Western blotting method; format: functional, cell-based; procedure, shortened: as §3
# Mus musculus [10] = experiment: Toxicity in nude BALB/c mouse xenografted with FU-resistant human HCT8 cells assessed as abnormal weight changes in heart at 59.4 umol/kg administered as via oral gavage daily for 21 days; format: organism-based, HCT-8; conditions: in vivo, 504 h; procedure, shortened: as §2
# HCT-8 [11] = experiment: Inhibition of MRP1 protein expression in FU-resistant human HCT8 cells at 0.25 to 1 uM incubated for 24 hrs by Western blotting method; format: functional, cell-based; procedure, shortened: as §3
# Mus musculus [12] = experiment: Toxicity in male ICR mouse assessed as body weight level at 2.38 x 10^3 umol/kg administered as single dose via oral gavage measured on day 14 post treatment (reference value: 19.5 +/- 0.85 g); format: organism-based; conditions: in vivo
# [13] = Antitumor activity against FU-resistant human HCT8 cells xenografted in nude BALB/c mouse assessed as reduction in tumor weight at 17.8 umol/kg administered as via oral gavage daily for 21 days; format: functional; conditions: HCT-8, po, 504 h
# Procedure, shortened: (§4)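 Male BALB/c nude mice, 6–8 weeks old, inoculated s.c. in the right flank with HCT-8/5-FU cells (2 × 10^6). Once tumors reached 180–200 mm3 (days 9–11), mice were randomized (n = 8) to daily oral gavage for 21 days in cremophor-EL/DMSO/PBS (1:1:8). Tumor volume = W2(L/2), caliper-measured every other day, blinded; tumors weighed at end.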
# Mus musculus [14] = experiment: Toxicity in nude BALB/c mouse xenografted with FU-resistant human HCT8 cells assessed as abnormal size changes in kidney at 17.8 to 35.7 umol/kg administered as via oral gavage daily for 21 days; format: organism-based, HCT-8; conditions: in vivo, 504 h; procedure, shortened: as §2
# [15] = molecular target: Signal transducer and activator of transcription 3 (Homo sapiens) (UniProt P40763); experiment: Inhibition of STAT3 protein phosphorylation in human HCT8 cells at 0.25 to 1 uM incubated for 24 hrs by Western blotting method; format: cell-based; conditions: HCT-8; procedure, shortened: as §3
# [16] = Antitumor activity against FU-resistant human HCT8 cells xenografted in nude BALB/c mouse assessed as reduction in tumor weight at 35.7 umol/kg administered as via oral gavage daily for 21 days; format: functional; conditions: HCT-8, po, 504 h; procedure, shortened: as §4
# HCT-8 [17] = experiment: Inhibition of BCRP protein expression in FU-resistant human HCT8 cells at 0.25 to 1 uM incubated for 24 hrs by Western blotting method; format: functional, cell-based; procedure, shortened: as §3
# HCT-8 [18] = experiment: Antiproliferative activity against 5-FU resistant human HCT8 cells assessed as inhibition of cell proliferation at 0.25 uM dosed 1 hr after NO scavenger carboxy-PTIO treatment and measured after 24 hrs by MTT assay; format: functional
# HCT-8 [19] = experiment: Antiproliferative activity against human HCT8 cells assessed as inhibition of cell proliferation at 0.125 to 0.5 uM incubated for 72 hrs after 24 hrs of pre-treatment with 0.75 uM and 1 .5 uM pepT1 substrate Gly-Sar by MTT assay; format: functional, cell-based
# Procedure, shortened: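 Cells pretreated with or without Gly-Sar (0.75 or 1.5 µM) for 24 h, then given a range of compound concentrations for 72 h. Proliferation inhibition measured by MTT.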
# Mus musculus [20] = experiment: Toxicity in nude BALB/c mouse xenografted with FU-resistant human HCT8 cells assessed as abnormal color changes in kidney at 17.8 to 35.7 umol/kg administered as via oral gavage daily for 21 days; format: organism-based, HCT-8; conditions: in vivo, 504 h; procedure, shortened: as §2
# HCT-8 [21] = experiment: Inhibition of MRP1 protein expression in FU-resistant human HCT8 cells at 1 uM in presence of NO scavenger carboxy-PTIO incubated for 24 hrs by Western blotting method; format: functional, cell-based; procedure, shortened: as §3
# HCT-8 [22] = experiment: Antitumor activity against FU-resistant human HCT8 cells xenografted in nude BALB/c mouse assessed as reduction in tumor volume at 17.8 to 35.7 umol/kg administered as via oral gavage daily for 21 days; format: functional; procedure, shortened: as §4
compound,measurement,setting,value
COC(=O)[C@]12CCC(C)(C)C[C@H]1[C@H]1C(=O)C=C3[C@@]4(C)C=C(C#N)C(=O)C(C)(C)[C@@H]4CC[C@@]3(C)[C@]1(C)CC2 [BARDOXOLONE METHYL],Activity,Mus musculus [1],Non-toxic
same,Activity,Mus musculus [2],Non-toxic
same,inhibition,HCT-8 [3],inactive
same,Activity,Mus musculus [4],Non-toxic
same,Activity,Mus musculus [5],Non-toxic
same,Activity,Mus musculus [6],Non-toxic
same,Activity,[7],Not Active
same,inhibition,[8],Active
same,inhibition,HCT-8 [9],inactive
same,Activity,Mus musculus [10],Non-toxic
CC1(C)CC[C@]2(C(=O)NCC(=O)OCC#CCOc3no[n+]([O-])c3S(=O)(=O)c3ccccc3)CC[C@]3(C)[C@H](C(=O)C=C4[C@@]5(C)C=C(C#N)C(=O)C(C)(C)[C@@H]5CC[C@]43C)[C@@H]2C1,inhibition,HCT-8 [11],Dose-dependent effect
same,Activity,Mus musculus [12],31.9 g
same,inhibition in vivo at 17.8 µmol/kg,[13],49.2%
same,Activity,Mus musculus [14],Non-toxic
same,inhibition,[15],Dose-dependent effect
same,inhibition in vivo at 35.7 µmol/kg,[16],60.8%
same,inhibition,HCT-8 [17],Dose-dependent effect
same,inhibition,HCT-8 [18],inactive
same,inhibition,HCT-8 [19],inactive
same,Activity,Mus musculus [20],Non-toxic
same,inhibition,HCT-8 [21],inactive
same,inhibition,HCT-8 [22],Dose-dependent effect
